From ChEMBL document CHEMBL1124262, “Cardiotonic agents. Synthesis and inotropic activity of a series of isoquinolin-3-ol derivatives” (J Med Chem, 1988)
Blank lines part the entries; values can stand above or below the molecule they belong to.

Legend:
Phosphodiesterase 3 = Phosphodiesterase 3 (Homo sapiens, UniProt Q14432+Q13370); assay: Inhibition of phosphodiesterase fraction III in anesthetized open chest dogs; format: functional, Canis lupus familiaris; settings: target entry is the homologue from another species
Outline: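 Enzyme is dog heart PDE-III, the third DEAE-cellulose fraction eluted at 800 mM sodium acetate. Compounds are tested at 0.01–1000 μM with 0.25 μM cAMP containing [³H]cAMP, in 0.05 M Tris-HCl pH 7.4 with 5 mM MgCl2. The reaction is stopped by heat, then snake venom converts product to adenosine. [³H]adenosine is counted by scintillation after Dowex separation. IC50 comes from ≥2 determinations, each in duplicate.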

Canis familiaris [1] = assay: Change in left ventricular pressure of anaesthetized, open chest dogs following 0.875 mg/kg i.v. administration.; format: functional, Canis lupus familiaris, Heart left ventricle; settings: route intravenous
Outline: (§1)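 Anesthetized open-chest dogs, one drug per animal. Compound is in DMF diluted to 10% in saline, or given as the HCl salt in saline. It is infused into the femoral vein by pump at 0.58-2.2 mL/min in 3-4 stepwise cumulative doses, each over 5 min after the prior peak. Readings are CF by right-ventricle strain gauge, dP/dtmax by Millar LV catheter, HR by cardiotachometer and MAP from femoral artery, as % change from predrug control.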

Canis familiaris [2] = assay: Percent change in heart rate (HR) in anesthetized open chest dogs after a iv dose of 0.875 mg/kg; format: functional, Canis lupus familiaris; outline: as §1
Canis familiaris [3] = assay: Percent change in mean arterial blood pressure (MAP) in anesthetized open chest dogs iv administration at 0.875 mg/kg; format: functional, Canis lupus familiaris; outline: as §1
Canis familiaris [4] = assay: Change in heart contractile force of anaesthetized, open chest dogs following 0.875 mg/kg i.v. administration.; format: functional, Canis lupus familiaris; settings: route intravenous; outline: as §1
Canis familiaris [5] = assay: 50% increase in contractile force in one to three anesthetized dogs administered intravenously; format: functional; settings: Canis lupus familiaris, iv
Outline: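 Anesthetized dogs (one to three). Compound is infused iv in three to four stepwise increasing doses, each over 5 min once the previous effect has peaked. Contractile force is recorded with a Walton Brodie strain gauge on the right ventricle. The dose (μg/kg) giving a 50% rise over control CF is read from the dose-response curve, graphically (n < 3) or by linear regression (n ≥ 3).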

Canis familiaris [6] = assay: Percent change in mean arterial blood pressure (MAP) in anesthetized open chest dogs iv administration at 0.8750 mg/kg; format: functional, Canis lupus familiaris; settings: dose 0.875 mg/kg; outline: as §1
Canis familiaris [7] = assay: Percent increase in contractile force (CF) in anesthetized open-chest dogs id administration of 10 mg/kg; format: functional, Canis lupus familiaris; settings: route intraduodenal
Outline: (§2)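 Anesthetized open-chest dogs. A 10-mL bolus is injected into the duodenum through a catheter placed 2 cm distal to the pylorus. Contractile force is measured with a Walton Brodie strain gauge sutured to the right ventricle, at a baseline tension of 100 g, and monitored continuously. Results are given as % increase from predrug control against cumulative dose.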

Canis familiaris [8] = assay: Change in heart rate of anaesthetized, open chest dogs following 0.875 mg/kg i.v. administration.; format: functional, Canis lupus familiaris; settings: route intravenous; outline: as §1
Canis familiaris [9] = assay: Percent change in mean arterial blood pressure (MAP) in anesthetized open chest dogs iv administration at 10 mg/kg; format: functional, Canis lupus familiaris; outline: as §1
Canis familiaris [10] = assay: Percent change in left ventricular pressure (dP/dtmax) in anesthetized dog after iv administration at 10 mg/kg; format: functional, Canis lupus familiaris, Heart left ventricle; outline: as §1
Canis familiaris [11] = assay: Percent change in heart rate (HR) in anesthetized open chest dogs after a iv dose of 10 mg/kg; format: functional, Canis lupus familiaris; outline: as §1
Canis familiaris [12] = assay: Percent change in heart rate (HR) in anesthetized open chest dogs after a iv dose of 0.925 mg/kg; format: functional, Canis lupus familiaris; outline: as §1
Canis familiaris [13] = assay: Percent change in mean arterial blood pressure (MAP) in anesthetized open chest dogs iv administration at 0.9250 mg/kg; format: functional, Canis lupus familiaris; settings: dose 0.925 mg/kg; outline: as §1
Canis familiaris [14] = assay: Percent increase in contractile force (CF) in anesthetized open-chest dogs iv administration of 0.925 mg/kg; format: functional, Canis lupus familiaris
Outline: (§3)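 Anesthetized open-chest dogs. After a right thoracotomy, contractile force was recorded by a Walton Brodie strain gauge sutured to the right ventricle at 100 g baseline tension. Compound was given iv by infusion pump into a femoral vein, one drug per animal, in three to four stepwise increasing doses. Each dose ran over 5 min, starting once the previous dose's effect peaked. Values are % increase over predrug control vs cumulative mg/kg dose.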

Canis familiaris [15] = assay: Percent change in left ventricular pressure (dP/dtmax) in anesthetized dog after iv administration at 0.925 mg/kg; format: functional, Canis lupus familiaris, Heart left ventricle; outline: as §1
Canis familiaris [16] = assay: Contractile force in anesthetized open chest dogs id administration 1.00 mg/kg; format: functional, Canis lupus familiaris; settings: route intraduodenal; outline: as §2
Canis familiaris [17] = assay: Percent increase in left ventricular pressure (dP/dtmax) of anesthetized dog after id administration at 1 mg/kg; format: functional, Canis lupus familiaris, Heart left ventricle; settings: route intraduodenal
Outline: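 Anesthetized open-chest dogs. Left ventricular pressure was measured by Millar catheter and dP/dtmax derived. Compound was given as a 10-mL bolus into the duodenum through a catheter placed 2 cm distal to the pylorus via flank incision. Dissolved in DMF diluted to 10% in saline, or as HCl salt in saline. Response is % change over predrug control, monitored continuously.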

Canis familiaris [18] = assay: Percent change in mean arterial blood pressure (MAP) in anesthetized open chest dogs iv administration at 1 mg/kg; format: functional, Canis lupus familiaris; outline: as §1
Canis familiaris [19] = assay: Percent change in heart rate (HR) in anesthetized open chest dogs after a iv dose of 1 mg/kg; format: functional, Canis lupus familiaris; outline: as §1
Canis familiaris [20] = assay: Percent change in mean arterial blood pressure (MAP) in anesthetized open chest dogs iv administration at 8.75 mg/kg; format: functional, Canis lupus familiaris; outline: as §1
Canis familiaris [21] = assay: Percent change in heart rate (HR) in anesthetized open chest dogs after a iv dose of 8.75 mg/kg; format: functional, Canis lupus familiaris; outline: as §1
Canis familiaris [22] = assay: Percent increase in contractile force (CF) in anesthetized open-chest dogs iv administration of 8.75 mg/kg; format: functional, Canis lupus familiaris; outline: as §3
Canis familiaris [23] = assay: Percent change in left ventricular pressure (dP/dtmax) in anesthetized dog after iv administration at 8.75 mg/kg; format: functional, Canis lupus familiaris, Heart left ventricle; outline: as §1
Canis familiaris [24] = assay: Percent change in heart rate (HR) in anesthetized open chest dogs after a iv dose of 3.75 mg/kg; format: functional, Canis lupus familiaris; outline: as §1
Canis familiaris [25] = assay: Percent change in left ventricular pressure (dP/dtmax) in anesthetized dog after iv administration at 3.75 mg/kg; format: functional, Canis lupus familiaris, Heart left ventricle; outline: as §1
Canis familiaris [26] = assay: Percent change in mean arterial blood pressure (MAP) in anesthetized open chest dogs iv administration at 3.75 mg/kg; format: functional, Canis lupus familiaris; outline: as §1
Canis familiaris [27] = assay: Percent increase in contractile force (CF) in anesthetized open-chest dogs iv administration of 3.75 mg/kg; format: functional, Canis lupus familiaris; outline: as §3
Canis familiaris [28] = assay: Percent change in heart rate (HR) in anesthetized open chest dogs after a iv dose of 0.375 mg/kg; format: functional, Canis lupus familiaris; outline: as §1
Canis familiaris [29] = assay: Percent change in left ventricular pressure (dP/dtmax) in anesthetized dog after iv administration at 0.375 mg/kg; format: functional, Canis lupus familiaris, Heart left ventricle; outline: as §1
Canis familiaris [30] = assay: Percent change in mean arterial blood pressure (MAP) in anesthetized open chest dogs iv administration at 0.375 mg/kg; format: functional, Canis lupus familiaris; outline: as §1
Canis familiaris [31] = assay: Percent increase in contractile force (CF) in anesthetized open-chest dogs iv administration of 0.375 mg/kg; format: functional, Canis lupus familiaris; outline: as §3
Canis familiaris [32] = assay: Percent change in left ventricular pressure (dP/dtmax) in anesthetized dog after iv administration at 0.1 mg/kg; format: functional, Canis lupus familiaris, Heart left ventricle; outline: as §1
Canis familiaris [33] = assay: Percent increase in contractile force (CF) in anesthetized open-chest dogs iv administration of 0.1 mg/kg; format: functional, Canis lupus familiaris; outline: as §1
Canis familiaris [34] = assay: (§4) Percent change in mean arterial blood pressure (MAP) in anesthetized open chest dogs iv administration at 0.1 mg/kg; format: functional, Canis lupus familiaris; outline: as §1
Canis familiaris [35] = assay: Percent increase in contractile force (CF) in anesthetized open-chest dogs id administration of 1 mg/kg; format: functional, Canis lupus familiaris; settings: route intraduodenal; outline: as §2
Canis familiaris [36] = assay: (§5) Percent change in heart rate (HR) in anesthetized open chest dogs after a iv dose of 0.1 mg/kg; format: functional, Canis lupus familiaris; outline: as §1
Canis familiaris [37] = assay: Percent increase in contractile force (CF) in anesthetized open-chest dogs id administration of 0.100 mg/kg; format: functional, Canis lupus familiaris; settings: dose 0.1 mg/kg; route intraduodenal; outline: as §2
Canis familiaris [38] = assay: Percent increase in contractile force (CF) in anesthetized open-chest dogs iv administration of 0.100 mg/kg; format: functional, Canis lupus familiaris; settings: dose 0.1 mg/kg; outline: as §1
Canis familiaris [39] = assay: as §5; format: functional, Canis lupus familiaris; outline: as §1; remark: listed apart in the source
Canis familiaris [40] = assay: as §4; format: functional, Canis lupus familiaris; outline: as §1; remark: listed apart in the source

IC50 (Phosphodiesterase 3): 80 µM
SMILES: COc1cc(OC)c2c(C)nc(O)cc2c1
Increase (Canis familiaris [1]): 62% | Change (Canis familiaris [2]): 13% | Change (Canis familiaris [3]): -18% | Increase (Canis familiaris [4]): 91% | ED50 (Canis familiaris [5]): 0.375 mg/kg

IC50 (Phosphodiesterase 3): 35 µM
SMILES: COC(=O)CCc1c(O)nc(C)c2cc(OC)c(OC)cc12
Change (Canis familiaris [6]): -12% | Increase (Canis familiaris [7]): 105% | Increase (Canis familiaris [1]): 78% | Change (Canis familiaris [8]): 34% | Change (Canis familiaris [9]): -11% | Increase (Canis familiaris [10]): 52% | Change (Canis familiaris [11]): 12% | Increase (Canis familiaris [4]): 140% | ED50 (Canis familiaris [5]): 0.165 mg/kg

IC50 (Phosphodiesterase 3): 160 µM
SMILES: COc1ccc2c(C)nc(O)cc2c1
Change (Canis familiaris [12]): 8% | Change (Canis familiaris [13]): 0% | Increase (Canis familiaris [14]): 65% | ED50 (Canis familiaris [5]): 0.6 mg/kg | Increase (Canis familiaris [15]): 56%

IC50 (Phosphodiesterase 3): 5 µM
SMILES: CCCc1c(O)nc(C)c2cc(OC)c(OC)cc12
Change (Canis familiaris [6]): 4% | Increase (Canis familiaris [16]): 20% | Increase (Canis familiaris [1]): 55% | Change (Canis familiaris [8]): 22% | Increase (Canis familiaris [17]): 20% | Increase (Canis familiaris [4]): 108% | Change (Canis familiaris [18]): 3% | ED50 (Canis familiaris [5]): 0.125 mg/kg | Change (Canis familiaris [19]): 5%

SMILES: COc1ccc2cc(O)ncc2c1OC
Change (Canis familiaris [20]): -7% | Change (Canis familiaris [21]): 13% | Increase (Canis familiaris [22]): 60% | Increase (Canis familiaris [23]): 34%

SMILES: Cc1nc(O)cc2cc3c(cc12)OCO3
Change (Canis familiaris [24]): 13% | Increase (Canis familiaris [25]): 32% | Change (Canis familiaris [26]): -10% | Increase (Canis familiaris [27]): 82%

SMILES: COc1cc2c(C)nc(OC(C)=O)c(Br)c2cc1OC
Change (Canis familiaris [28]): 15% | Increase (Canis familiaris [29]): 60% | Change (Canis familiaris [30]): -33% | Increase (Canis familiaris [31]): 117%

IC50 (Phosphodiesterase 3): 10 µM
SMILES: COc1cc2c(C)nc(O)c(C)c2cc1OC
Increase (Canis familiaris [32]): 48% | Increase (Canis familiaris [33]): 80% | Change (Canis familiaris [34]): -4% | Increase (Canis familiaris [35]): 64% | Increase (Canis familiaris [17]): 30% | Change (Canis familiaris [36]): 15% | Change (Canis familiaris [18]): -6% | ED50 (Canis familiaris [5]): 0.04 mg/kg | Change (Canis familiaris [19]): 8%

SMILES: Cc1[nH]c(=O)c(C#N)cc1-c1ccncc1 [MILRINONE]
Increase (Canis familiaris [32]): 76% | Increase (Canis familiaris [37]): 85% | Change (Canis familiaris [34]): -3% | Increase (Canis familiaris [38]): 105% | Increase (Canis familiaris [17]): 36% | Change (Canis familiaris [39]): 14% | Change (Canis familiaris [36]): 15% | Change (Canis familiaris [40]): -13%
